The source made the active and inactive calls.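 The calls were made as follows, unless noted: active = fluorescence slope after compound addition differing from the mean of all screened samples at 99.7% confidence, in either direction; inactive = the rest.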
Key:
[1] = inhibitors of TNFa-induced NFkB p65 translocation, primary screen, imaging, HUVEC, MLSMR starter and 10KST1 sets (AID 438;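 active = inhibition above 20% together with a positive visual image hit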;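 also: compound added about 3h40 before a 20 min TNFalpha stimulation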;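 as to inhibition: signal is the nuclear over cytoplasmic p65 intensity ratio per well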); conditions: HUVEC TNFa-induced p65 nuclear translocation; cell count: measured here: nuclei count (cytotoxicity indicator), at 2.08 µM; inhibition: at 2 µM, stronger effect = higher value, 0% TNFa-plus-vehicle, 100% no-TNFa wells
[2] = inhibitors of E-selectin induction by TNFa, primary screen, imaging, HUVEC, immunofluorescence, MLSMR starter and 10KST1 sets (AID 487;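 active = visually confirmed hit in the image check and inhibition above 20%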;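 as to inhibition: signal is fraction of cell area covered by stained E-selectin grains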;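 as to nuclei count: 100% = median nuclei count of all wells on the same plate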); conditions: HUVEC TNFalpha-induced E-selectin immunofluorescence imaging, at 2 µM; inhibition: stronger effect = higher value; nuclei count: measured here: cell number, toxicity
[3] = DUSP6 inhibitors restoring Erk phosphorylation by chemical complementation, primary imaging in DUSP6-transfected HeLa (AID 609;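 active = compounds giving at least 50% inhibition in the cell-based MKP-3 phosphatase rescue imaging test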;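 as to inhibition: phospho-Erk level distribution per well compared with pooled transfected vehicle control wells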); conditions: HeLa MKP-3 transfected, phospho-Erk imaging KS statistic, at 10 µM, cells stimulated with TPA for 15 min
[4] = target: Dual specificity protein phosphatase 6 (Homo sapiens) (UniProt Q16828); test: as above; conditions: HeLa MKP-3 transfected, phospho-Erk imaging KS statistic; at 10 µM; stronger effect = higher value; cells stimulated with TPA for 15 min
[5] = target: Voltage-gated potassium channel subunit beta-2 (Rattus norvegicus) (UniProt P62483); test: KvBeta enzyme negative modulators, primary screen, biochemical, NADPH fluorescence (AID 622;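 active = fluorescence slope higher than the sample average by over 3 SD, cut at about -0.22 in these data, passing the limit was not always enough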;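 also: slope of raw intensity against log time taken from 70 to 1610 s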); conditions: recombinant KvBeta, 4-cyanobenzaldehyde reduction, at 10 µM, stronger effect = higher value
[6] = target: Voltage-gated potassium channel subunit beta-2 (Rattus norvegicus) (UniProt P62483); test: KvBeta positive modulators, primary screen, biochemical, NADPH fluorescence (AID 623;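 active = NADPH fluorescence slope more negative than the mean of all samples by about 3 SD, 99.7% confidence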;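 also: fluorescence intensity change per second fitted from 20 to 320 s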); conditions: Recombinant KvBeta, NADPH fluorescence decrease slope, 10 min; at 10 µM; stronger effect = lower value
[7] = target: Alpha-2C adrenergic receptor (Homo sapiens) (UniProt P18825); test: modulators of alpha2C/GIRK thallium flux, primary screen, cell-based, HEK293 alpha2C/GIRK1/2 (AID 624); conditions: thallium flux BTC fluorescence, at 10 µM, actives lie on both sides;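 also: slope of fluorescence ratio to pre-addition baseline per second over 15 to 24 s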
[8] = inhibitors of larval lipid processing in zebrafish, primary screen, whole organism, PED6 fluorescence, gall bladder and intestine (AID 686;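 active = a full or partial loss of lipid-probe fluorescence in the fish gall bladder, intestine or both, judged by eye; inactive = no fluorescence loss, or compound toxic to the fish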;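 also: larvae 5 to 7 days old with five fish per well; signal comes from phospholipase A2 cleavage of quenched PED6 carried via bile; overnight exposure to compound and PED6 before scoring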); conditions: Zebrafish larvae PED6 lipid processing, fluorescence scoring; screened at 20 µM (by protocol)
How it was run: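 System: live zebrafish larvae aged 5-7 days, whole organism; measure: graded gall bladder and intestinal fluorescence inhibition per well; incubation: overnight exposure; reagent: ingested quenched lipid PED6 at 100 nM; signal: By-eye fluorescence microscopy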

[9] = inhibitors of Chlamydomonas gravitaxis, primary screen, whole organism, Chlamydomonas reinhardtii, WT vs cilia-less mutant, absorbance, 96-well (AID 463189;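 active = inhibition at or above 50% relative to wild type and mutant plate controls; inactive = inhibition below 50%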;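 also: 0% = wild type cc124 cells in DMSO and 100% = ciliumless bld1 mutant cells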); conditions: OD600 absorbance, 2 days, at 10 µM, stronger effect = higher value
[10] = measured here: cell density z-score
[11] = measured here: nuclear c-Myc green intensity z-score
[12] = measured here: nuclear pErk red intensity z-score, stronger effect = higher value

Sequence of Alpha-2C adrenergic receptor (Homo sapiens) (P18825 whole entry, looked up): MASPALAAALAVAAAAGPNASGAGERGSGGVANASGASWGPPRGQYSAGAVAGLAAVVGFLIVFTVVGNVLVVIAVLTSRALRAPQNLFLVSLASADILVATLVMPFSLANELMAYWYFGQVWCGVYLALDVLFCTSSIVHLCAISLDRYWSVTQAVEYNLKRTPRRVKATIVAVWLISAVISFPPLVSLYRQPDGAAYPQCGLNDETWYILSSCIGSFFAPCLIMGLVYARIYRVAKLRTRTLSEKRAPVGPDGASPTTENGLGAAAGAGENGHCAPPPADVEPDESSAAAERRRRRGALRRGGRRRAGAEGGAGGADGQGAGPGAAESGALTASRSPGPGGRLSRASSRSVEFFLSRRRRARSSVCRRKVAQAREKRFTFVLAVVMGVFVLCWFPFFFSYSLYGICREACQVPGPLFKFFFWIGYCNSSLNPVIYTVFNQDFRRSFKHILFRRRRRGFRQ
Sequence of Voltage-gated potassium channel subunit beta-2 (Rattus norvegicus) (P62483 whole entry, looked up): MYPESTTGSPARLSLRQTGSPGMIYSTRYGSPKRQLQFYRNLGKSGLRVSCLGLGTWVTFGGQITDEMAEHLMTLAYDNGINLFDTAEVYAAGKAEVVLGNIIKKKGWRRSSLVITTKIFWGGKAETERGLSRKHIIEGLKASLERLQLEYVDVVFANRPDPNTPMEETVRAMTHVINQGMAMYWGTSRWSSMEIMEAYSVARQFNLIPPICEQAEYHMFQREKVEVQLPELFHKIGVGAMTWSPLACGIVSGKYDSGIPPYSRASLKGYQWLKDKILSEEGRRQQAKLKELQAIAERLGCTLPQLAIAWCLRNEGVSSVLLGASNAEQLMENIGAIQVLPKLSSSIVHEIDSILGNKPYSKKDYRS
Sequence of Dual specificity protein phosphatase 6 (Homo sapiens) (Q16828 whole entry, looked up): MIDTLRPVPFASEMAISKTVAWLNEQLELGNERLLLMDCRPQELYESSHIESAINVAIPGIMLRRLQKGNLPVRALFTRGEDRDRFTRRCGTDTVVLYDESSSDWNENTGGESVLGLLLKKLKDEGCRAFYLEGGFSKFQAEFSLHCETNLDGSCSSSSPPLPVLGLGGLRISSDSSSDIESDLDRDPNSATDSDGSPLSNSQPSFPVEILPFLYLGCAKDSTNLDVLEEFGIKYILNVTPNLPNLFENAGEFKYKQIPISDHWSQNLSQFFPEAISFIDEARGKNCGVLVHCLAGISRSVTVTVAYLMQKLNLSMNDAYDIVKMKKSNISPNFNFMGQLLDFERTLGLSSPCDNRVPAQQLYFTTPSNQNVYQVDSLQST

Compound	cell count [1]	inhibition [1]	inhibition [2]	nuclei count [2] [%]	z-score [3, 10]	z-score [3, 11]	z-score [3, 12]	inhibition [4]	fluorescence slope [5]	NADPH fluorescence slope [6]	slope [7]	outcome [8]	inhibition [9]
CCn1cc(C(=O)NCCc2ccccc2)c(=O)c2cc(F)c(N3CCN(C)CC3)cc21	483	-8.4% (inactive)	-187% (inactive)	186	-0.562	1.62	1.38	-8.95% (inactive)	-0.321 (inactive)	-1.5e-05 (inactive)	0.00526 (inactive)	inactive	23.3% (inactive)
CC1(C)CC(=O)C(C=NCC(O)c2ccccc2)=C(O)C1 (stereo unspecified)	461	-12.7% (inactive)	-181% (inactive)	204	-1.15	1.23	0.572	4.37% (inactive)	-0.354 (inactive)	-1.9e-05 (inactive)	0.00522 (inactive)	inactive	14.3% (inactive)
O=C(NC1CCCCC1)N1CCSC1=Nc1ccccc1	490	-27.8% (inactive)	-420% (inactive)	202	0.92	-1.53	0.173	24.4% (inactive)	-0.495 (inactive)	-9.6e-05 (inactive)	0.00417 (inactive)	inactive	11.3% (inactive)
CCCCCCc1cc2cc(-c3nnc(-c4ccccc4O)o3)c(=O)oc2cc1O	473	-2.3% (inactive)	-99.6% (inactive)	122	-0.061	1.83	-1.3	-7.79% (inactive)	-0.274 (inactive)	5.9e-06 (inactive)	0.0685 (active)	inactive	13.3% (inactive)
COC(=O)CN(c1nc(C)cc(OC)n1)S(=O)(=O)c1ccccc1	568	-3.9% (inactive)	-82.4% (inactive)	122	-1.67	0.823	-0.13	3.56% (inactive)	-0.391 (inactive)	-2.2e-05 (inactive)	0.00529 (inactive)	inactive	-16.2% (inactive)
CC(C(=O)N1CCOCC1)N1C(=O)c2ccccc2C1=O (stereo unspecified)	306	-3% (inactive)	-45.1% (inactive)	96	1.24	-0.122	-1.67	-8.76% (inactive)	-0.419 (inactive)	2.4e-06 (inactive)	0.0049 (inactive)	inactive	15.3% (inactive)
CCCCn1c(C)cc2cc(O)ccc21	320	-9.2% (inactive)	-73.6% (inactive)	154	-1.22	2.41	1.37	-8.76% (inactive)	-0.432 (inactive)	-0.000136 (inactive)	0.00664 (inactive)	inactive	-7.64% (inactive)
COc1cc(C(=O)Nc2nccs2)cc(OC)c1OC	542	-19.4% (inactive)	53.4% (inactive)	163	1.12	-0.213	0.494	-13.3% (inactive)	-0.409 (inactive)	-6e-05 (inactive)	0.00501 (inactive)	inactive	-0.002% (inactive)
COc1ccccc1C(=O)N1CCCC1(C#N)c1ccccc1 (stereo unspecified)	653	1.8% (inactive)	-44.9% (inactive)	121	-0.569	-0.677	-0.674	-6.48% (inactive)	-0.475 (inactive)	-0.000294 (inactive)	0.00555 (inactive)	inactive	13% (inactive)
Cc1c(-c2cccs2)[n+](=O)c2c(n1[O-])CCCC2	431	-16.7% (inactive)	-128% (inactive)	164	1.59	-0.562	-0.0919	15% (inactive)	-0.419 (inactive)	-1.1e-05 (inactive)	0.0072 (inactive)	inactive	15.1% (inactive)
CC(C)Cc1[nH]c(=O)c(C#N)c2c1CCCC2	623	1.3% (inactive)	2.8% (inactive)	155	-1.11	0.566	0.412	5.65% (inactive)	-0.318 (inactive)	-9.4e-06 (inactive)	0.00948 (inactive)	inactive	16.6% (inactive)
CCCOc1ccc(N2C(=O)CC(N(CCC)C(=O)CCC(=O)O)C2=O)cc1 (stereo unspecified)	468	-11.6% (inactive)	-161% (inactive)	204	-1.24	-0.331	-0.093	7.7% (inactive)	-0.384 (inactive)	-9.2e-06 (inactive)	0.00456 (inactive)	inactive; toxic	11.3% (inactive)
